Assay results as given in publication PMC5393272 (Nature chemical biology, 2016).

Key:
PC9 cells [1] = test: MTT proliferation assay, PC9; type: cell-based
How it was run: (§1)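 NSCLC cells (2×10^3 per well, triplicate wells) were grown in 10% serum medium with 10 μM test compound or 1 μM tunicamycin; medium and inhibitor were renewed every 48 h. MTT was added 4 h before reading absorbance at 570 nm on days 0, 3 and 5. Mean ± s.d., n = 3; two-tailed t-tests.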

H3225 [2] = test: Cell cycle distribution by flow cytometry, H3225; type: cell-based; conditions: H3225, NGI-1 24 h; control 55%; p<.05
How it was run: (§2)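 Cells were treated with test compound (24 h stated for PC9 and A549). 1 × 10^6 cells were washed in ice-cold PBS, fixed overnight in ice-cold 70% ethanol at −20°C, then stained in Guava Cell Cycle Reagent for 30 min at room temperature. Analysis was on an LSRII cytometer, gating normal FSC/SSC and excluding doublets by FSC-A vs FSC-H. About 30,000 cells per run; mean of 3 independent assays; two-tailed t-tests.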

EGFR [3] = test: Western blot of EGFR N-linked glycosylation in lung adenocarcinoma cells; type: cell-based; conditions: 10μM NGI-1, 24h; residual glycosylation remains
OST [4] = test: Cell free pSAP glycosylation with canine pancreas microsomes; type: biochemical; conditions: in vitro translation of pSAP mRNA, 60 min
KD mutant EGFR = test: EGFR phosphorylation western blot in PC9 cells; type: cell-based; conditions: 10μM NGI-1, 1 day
How it was run: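 PC9 cells (with A549 for comparison) were treated with 10 μM test compound for 24 h. Lysates were western blotted for EGFR phospho-Y1173, and glycoform gel-mobility shifts were noted.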

A549 cells [5] = test: Senescence assessment, A549; type: cell-based; conditions: A549, NGI-1 for 5 days
How it was run: (§3)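 PC9 and A549 cells, untreated or given 10 μM test compound, were fixed in 70% ethanol and stained with DAPI for 30 min. Flow cytometry used 532 nm and 405 nm lasers; autofluorescence emission at 575 nm was read after DAPI gating; n = 4.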

GRP78/BiP = test: ER stress response, GRP78/BiP protein expression; type: cell-based; conditions: PC9 and A549 cell lines, NGI-1
HCC-827 = test: Proliferation assay, HCC-827; type: cell-based; conditions: HCC-827 (EGFR KD mutation), NGI-1
STT3B = STT3B (Homo sapiens, UniProt Q8TCJ2); test: 35S metabolic labeling of SHBG glycosylation; type: cell-based
How it was run: (§4)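 HeLa cells transfected with pSAP or SHBG vectors, given 10 μM test compound and metabolically labelled with 35S. Glycoforms were scored and reported as the average number of glycans per sample, with endoglycosidase H-treated controls. Runs were compared with siRNA knockdown of STT3A or STT3B against non-coding siRNA. Dose-response was run on pSAP and SHBG expressed in HEK293 cells.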

A549 cells [6] = test: Apoptosis assessment, A549; type: cell-based
OST [7] = type: biochemical; conditions: NGI-1 5 μM; streptolysin-O permeabilized CHO cells; QYT or NYT peptide
How it was run: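 CHO cells permeabilized with streptolysin-O, incubated with test compound and either control tripeptide Ac-Gln-Tyr-Thr-CONH2 or glycosylation acceptor Ac-Asn-Tyr-Thr-CONH2. Free glycans and cleaved N-linked glycans resolved by fluorophore-assisted carbohydrate electrophoresis; n=2 for each product.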

FGFR1 = test: FGFR phosphorylation western blot in H1581 and H2444; type: cell-based; conditions: H1581 and H2444 NSCLC cell lines, NGI-1
How it was run: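 H1581 and H2444 NSCLC cells were treated with test compound. Lysates were western blotted with anti-phospho-FGFR (Tyr653/654) at 1:3,000, and gel mobility was assessed.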

H1581 cell line = test: MTT proliferation assay, H1581; type: cell-based; conditions: H1581 (FGFR1-dependent), 10μM NGI-1, 5 d
How it was run: as §1

[8] = test system: N-linked glycosylation in D54-ERLucT cells; test: D54-ERLucT cell based luciferase assay for inhibition of N-linked glycosylation; conditions: intact D54 ER-LucT cells in culture; maximum activation using 20 μM NGI-1; n=4
cyclin D1 = test: Cyclin D1 mRNA and protein, A549; type: cell-based, human; conditions: A549, NGI-1
How it was run: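 Cyclin D1 mRNA: A549 and PC9 cells were treated with test compound, total RNA purified and reverse transcribed, and qPCR run with SYBR Green normalised to GAPDH. Cycling was 95°C 10 min, then 40 cycles of 95°C 30 s, 55°C 15 s, 72°C 30 s. Triplicate PCRs; n = 4; two-tailed t-tests. Protein was assessed by western blot, n = 3.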

A549 cell line = test: MTT proliferation assay, A549; type: cell-based
How it was run: as §1

H2444 cells [9] = test: Cell cycle distribution by flow cytometry, H2444; type: cell-based; conditions: H2444, NGI-1
How it was run: as §2

[10] = test system: LLO synthesis in CHO cells; test: FACE analysis of LLOs in wild type CHO cells; type: cell-based; conditions: for effect on LLO synthesis: FACE
How it was run: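 Wild-type CHO cells were treated with test compound or tunicamycin. Lipid-linked oligosaccharides were analysed by fluorophore-assisted carbohydrate electrophoresis, with mature Glc3Man9 LLO as the size marker; n = 3.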

A549 cells [11] = test: Cell cycle distribution by flow cytometry, A549; type: cell-based; conditions: A549, NGI-1 24 h
How it was run: as §2

[12] = test system: luciferase N-linked glycosylation in D54 ER-LucT cells; test: Western blot of luciferase N-linked glycosylation in NGI-1 treated cell cultures; type: cell-based; conditions: doses 25 times the estimated IC50; unlike tunicamycin
PC9 cells [13] = test: Cell cycle distribution by flow cytometry, PC9; type: cell-based; conditions: PC9, NGI-1 24 h; control 65%; p<.01
How it was run: as §2

Integrin B1 (ITB1) = test: ITB1 glycosylation and localization; type: cell-based; conditions: 10μM NGI-1, 48 h; hypo-glycosylated ITB1 still at the cell surface
How it was run: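 H3255 cells were treated with 10 μM test compound for 48 h. Surface biotinylation: on ice, cells were labelled with 0.5 mg/ml Sulfo-NHS-SS-biotin in PBS for 60 min at 4°C, quenched with 100 mM glycine, lysed, and pulled down on streptavidin-agarose overnight at 4°C. Bound (surface) and unbound (intracellular) fractions were blotted on 7.5% SDS-PAGE. Confocal imaging used anti-β1-integrin at 1:500.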

H1581 cells = test: Cell cycle distribution by flow cytometry, H1581; type: cell-based; conditions: H1581, NGI-1; control 55%; p<.05
How it was run: as §2

EGFR [14] = test: EGFR localization by surface biotinylation and confocal microscopy; type: cell-based; conditions: H3255 cells, 10 μM NGI-1, 24 h; identical in HCC-827
HCC-827 cells = test: Cell cycle distribution by flow cytometry, HCC-827; type: cell-based; conditions: HCC-827, NGI-1 24 h; control 50%; p<.01
How it was run: as §2

H2444 cells [15] = test: MTT proliferation assay, H2444; type: cell-based; conditions: H2444 (FGFR amplified, not FGFR1-dependent), 10μM NGI-1, 5 d
How it was run: as §1

PC9 cells [16] = test: Apoptosis assessment, PC9; type: cell-based
p21 = p21 protein western blot, PC9; type: cell-based; conditions: PC9, NGI-1
PC9 cells [17] = test: Senescence assessment; type: cell-based; conditions: PC9, NGI-1 for 5 days; emission 575 nm; p<.05
How it was run: as §3

H3225 [18] = test: Proliferation assay, H3225; type: cell-based; conditions: H3225 (EGFR KD mutation), NGI-1
STT3A = STT3A (Homo sapiens, UniProt P46977); test: 35S metabolic labeling of pSAP glycosylation; type: cell-based
Sequence of STT3A (P46977 whole entry): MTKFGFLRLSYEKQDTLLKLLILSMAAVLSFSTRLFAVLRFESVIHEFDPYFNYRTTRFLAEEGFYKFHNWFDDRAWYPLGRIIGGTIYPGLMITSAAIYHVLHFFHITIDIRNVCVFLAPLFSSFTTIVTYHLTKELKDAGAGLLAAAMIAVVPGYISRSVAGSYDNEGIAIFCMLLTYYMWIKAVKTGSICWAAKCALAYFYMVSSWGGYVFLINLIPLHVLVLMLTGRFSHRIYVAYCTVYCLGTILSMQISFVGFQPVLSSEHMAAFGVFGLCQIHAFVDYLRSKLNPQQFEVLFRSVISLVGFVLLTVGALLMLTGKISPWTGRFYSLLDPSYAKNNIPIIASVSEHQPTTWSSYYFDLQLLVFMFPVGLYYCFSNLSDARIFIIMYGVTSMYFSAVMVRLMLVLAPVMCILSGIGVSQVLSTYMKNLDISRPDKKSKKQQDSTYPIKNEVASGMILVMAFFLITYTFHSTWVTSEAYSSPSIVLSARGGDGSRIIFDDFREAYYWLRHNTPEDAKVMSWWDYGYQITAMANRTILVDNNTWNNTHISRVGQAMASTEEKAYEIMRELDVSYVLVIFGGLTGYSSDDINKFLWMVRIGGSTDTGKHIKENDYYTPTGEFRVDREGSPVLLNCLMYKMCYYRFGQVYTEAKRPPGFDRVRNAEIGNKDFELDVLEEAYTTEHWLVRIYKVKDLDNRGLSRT
How it was run: as §4

[19] = HeLa cells, 10 μM, NGI-1 omitted during pulse labeling interval (20 minutes)

Cc1cnc(NC(=O)c2cc(S(=O)(=O)N(C)C)ccc2N2CCCC2)s1 [NGI-1]
reduction of cell proliferation (PC9 cells [1]; PC9, 10μM NGI-1, after 3 days, MTT, p <.001): more than 90%
cells in G1 (H3225 [2]): 80%
EGFR N-linked glycosylation (molecular weight on SDS-PAGE) (EGFR [3]): blocked EGFR N-linked glycosylation
inhibition of pSAP N-linked glycosylation (OST [4]): dose dependent inhibition
phosphorylation of KD mutant EGFR (Y1173) (KD mutant EGFR): blocked phosphorylation
hallmarks of senescence (autofluorescence, lipofuscin aggregates, morphology) (A549 cells [5]): none of these changes were detected
ER stress response (GRP78/BiP protein expression) (GRP78/BiP): induced a similar ER stress response in both cell lines
effect on proliferation (HCC-827): sensitive
reversibility of inhibition of site occupancy (STT3B specific sites) (STT3B; [19]): reversible
LLO transfer to STT3B dependent sites (SHBG) (STT3B; dose response, HEK293 cells): completely blocks
induction of apoptosis (A549 cells [6]; A549, NGI-1 for 2 or 5 days): did not induce apoptosis
production of OST products (free glycans and N-glycans) (OST [7]): substantially reduce the production of both OST products
FGFR1 phosphorylation (Y653/654) (FGFR1): blocked FGFR1 phosphorylation
effect on proliferation (H1581 cell line): blocked proliferation
AC50 (equivalent to IC50), luciferase activity [8]: 1.1 µM
cyclin D1 mRNA and protein levels (cyclin D1): not significantly affected
effect on proliferation (A549 cell line; A549 (KRAS G12S), 10μM NGI-1, MTT over 5 days): continued to proliferate
G1 arrest (H2444 cells [9]): not in H2444 cells
effect on LLO synthesis [10]: did not impair LLO synthesis
increase of Glc3Man9GlcNAc2 LLO ([10]; p <.01): 31%
cell cycle distribution (A549 cells [11]): did not significantly change
extent of N-linked glycosylation inhibition [12]: did not completely abolish all N-linked glycosylation
cells in G1 (PC9 cells [13]): 90%
ITB1 glycosylation (Integrin B1 (ITB1)): significantly reduced ITB1 glycosylation
cells in G1 (H1581 cells): 80%
EGFR trafficking / cellular localization (EGFR [14]): blocks EGFR trafficking to the cell surface
cells in G1 (HCC-827 cells): 75%
effect on proliferation (H2444 cells [15]): NGI-1 insensitive
induction of apoptosis (PC9 cells [16]; PC9, NGI-1 for 2 or 5 days): did not induce apoptosis
protein levels of p21 (p21): increase within 24 h
increased autofluorescence by flow cytometry (PC9 cells [17]): 60.4% ± 7.5%
effect on proliferation (H3225 [18]): sensitive
reversibility of inhibition of site occupancy (STT3A specific sites) (STT3A; [19]): reversible
glycosylation of STT3A dependent sites (pSAP) (STT3A; dose response, HEK293 cells): less potent and incompletely blocks

tunicamycin [reference compound]
effect on proliferation (PC9 cells [1]; PC9, 1μM tunicamycin, MTT over 5 days): immediately blocks proliferation
induction of apoptosis (A549 cells [6]; A549, tunicamycin treatment): apoptosis was activated
effect on proliferation (A549 cell line; A549, 1μM tunicamycin, MTT over 5 days): immediately blocks proliferation
effect on LLO synthesis [10]: blocked all LLO production
induction of apoptosis (PC9 cells [16]; PC9, tunicamycin treatment): apoptosis was activated
